Legend:
[1] = system: Rattus norvegicus; experiment: Antiinflammatory efficacy is measured by the percent inhibition of paw volume during the 3 week adjuvant arthritis test at 0.02 mM/kg (7.28 mg); assay type: functional
Procedure, shortened: (§1)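 Male Sprague-Dawley rats (200–230 g) were used in groups of eight. Each received 0.1 mL of 0.6% M. butyricum in heavy mineral oil into the plantar tissue of one hind paw. Daily oral gavage in 1% gum tragacanth or corn oil-water emulsion began on the injection day and ran 21 days. Total hind paw volume was measured by mercury displacement, and inhibition was taken versus vehicle-treated adjuvant controls.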

[2] = system: Rattus norvegicus; experiment: Ulcerogenicity was measured in stomach during the 3 week adjuvant arthritis test, no of animals with ulcers out of 8 animals tested at 0.16 mM/kg (58.2 mg) was reported; assay type: functional
Procedure, shortened: (§2)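 Male Sprague-Dawley rats (200–230 g) were injected in the plantar tissue of one hind paw with 0.1 mL of 0.6% M. butyricum suspension in heavy mineral oil. Daily oral gavage began on the day of adjuvant injection and ran for the 21 days, with drug suspended in 1% gum tragacanth or a corn oil-water emulsion. At the end the rats were sacrificed and the small intestine and stomach were examined for ulcers. Results are given as animals with ulcers/animals tested.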

[3] = system: Rattus norvegicus; experiment: Ulcerogenicity was measured in intestine during the 3 week adjuvant arthritis test, no of animals with ulcers out of 8 animals tested at 0.08 mM/kg (29.1 mg) was reported; assay type: functional
Procedure, shortened: (§3)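 In the 21-day adjuvant arthritis model, male Sprague-Dawley rats (200–230 g) received an M. butyricum mineral-oil suspension into one hind paw. They were dosed daily by gavage from the day of injection. At the end of the study the rats were killed, and the small intestines were examined for ulcers. Results are given as the number of ulcerated animals over the number tested.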

[4] = system: Rattus norvegicus; experiment: Antiinflammatory efficacy is measured by the weight gain in rats during the 3 week adjuvant arthritis test at 0.02 mM/kg (7.28 mg); assay type: functional
Procedure, shortened: (§4)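 Rats were adjuvant-injected (M. butyricum in mineral oil, one hind paw) or given a mineral-oil placebo. They were dosed by gavage daily for 21 days from the injection day, with vehicle only for both control groups, then weighed at the end. Weight gain % = (treated − adjuvant control)/(negative control − adjuvant control) × 100.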

[5] = system: Rattus norvegicus; experiment: Antiinflammatory efficacy is measured by the weight gain in rats during the 3 week adjuvant arthritis test at 0.32 mM/kg (116.4 mg); assay type: functional
Procedure, shortened: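 Male Sprague-Dawley rats (200–230 g), eight per group, received 0.1 mL of 0.6% M. butyricum in heavy mineral oil (negative controls: mineral oil) into one hind-paw plantar tissue. Daily gavage in 1% gum tragacanth or corn oil-water emulsion began on the injection day, for 21 days. Weight gain is expressed as (treated − adjuvant control)/(negative control − adjuvant control) × 100.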

[6] = system: Rattus norvegicus; experiment: Antiinflammatory efficacy is measured by the percent inhibition of paw volume during the 3 week adjuvant arthritis test at 0.08 mM/kg (29.1 mg); assay type: functional; procedure, shortened: as §1
[7] = system: Rattus norvegicus; experiment: The percent inhibition was calculated from the average differences in hind paw volume between the adjuvant injected controls and the adjuvant-injected medicated rats at 0.08 mmol/kg; 60-69; assay type: functional
[8] = system: Rattus norvegicus; experiment: Ulcerogenicity was measured in intestine during the 3 week adjuvant arthritis test, no of animals with ulcers out of 7 animals tested at 0.32 mM/kg (116.4 mg) was reported; assay type: functional; procedure, shortened: as §3
[9] = system: Rattus norvegicus; experiment: The mean increase in paw volume was compared between drug treated groups and placebo to calculate the percent inhibition in rats at 0.02 mmol/kg by carrageenan Edema Assay; 30-39; assay type: functional
[10] = organism: Rattus norvegicus; experiment: Effective Dose 50 is the amount of material required to elicit inflammatory effect in 50% of an animal population; assay type: functional
Procedure, shortened: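 In the 21-day adjuvant arthritis test in male Sprague-Dawley rats, daily gavage started on the day of M. butyricum injection. At the end, total hind paw volume was measured by mercury displacement. ED50 is the dose giving 50% inhibition of total hind paw volume change.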

[11] = system: Rattus norvegicus; experiment: Ulcerogenicity was measured in intestine during the 3 week adjuvant arthritis test.(animals with ulcers/animals in test) at 0.16 mM/kg (58.2 mg); 4/8; assay type: functional; procedure, shortened: as §2
[12] = system: Rattus norvegicus; experiment: Antiinflammatory efficacy is measured by the weight gain in rats during the 3 week adjuvant arthritis test at 0.005 mM/kg (1.82 mg); assay type: functional; procedure, shortened: as §4
[13] = system: Rattus norvegicus; experiment: Ulcerogenicity was measured in stomach during the 3 week adjuvant arthritis test, no of animals with ulcers out of 7 animals tested at 0.32 mM/kg (116.4 mg) was reported; assay type: functional; procedure, shortened: as §2
[14] = molecular target: prostaglandin synthetase (Bos taurus); experiment: Inhibitory concentration against prostaglandin synthetase from bull seminal vesicles
[15] = system: Rattus norvegicus; experiment: Antiinflammatory efficacy is measured by the weight gain in rats during the 3 week adjuvant arthritis test at 0.16 mM/kg (58.2 mg); assay type: functional; procedure, shortened: as §4
[16] = system: Rattus norvegicus; experiment: Antiinflammatory efficacy is measured by the percent inhibition of paw volume during the 3 week adjuvant arthritis test at 0.005 mM/kg (1.82 mg); assay type: functional; procedure, shortened: as §1
[17] = system: Rattus norvegicus; experiment: Ulcerogenicity was measured in stomach during the 3 week adjuvant arthritis test, no of animals with ulcers out of 8 animals tested at 0.08 mM/kg (29.1 mg) was reported; assay type: functional; procedure, shortened: as §2
[18] = organism: Mus musculus; experiment: Effective Dose 50 is the amount of material required to elicit analgesic effect in 50% of an animal population
[19] = system: Rattus norvegicus; experiment: Antiinflammatory efficacy is measured by the weight gain in rats during the 3 week adjuvant arthritis test at 0.08 mM/kg (29.1 mg); assay type: functional; procedure, shortened: as §4
[20] = system: Rattus norvegicus; experiment: The percent inhibition was calculated from the average differences in hind paw volume between the adjuvant injected controls and the adjuvant-injected medicated rats at 0.08 mmol/kg; 70-79; assay type: functional
[21] = system: Rattus norvegicus; experiment: The mean increase in paw volume was compared between drug treated groups and placebo to calculate the percent inhibition in rats at 0.08 mmol/kg by carrageenan Edema Assay; 60-69; assay type: functional
[22] = system: Rattus norvegicus; experiment: The mean increase in paw volume was compared between drug treated groups and placebo to calculate the percent inhibition in rats at 0.08 mmol/kg by carrageenan Edema Assay; 50-59; assay type: functional
[23] = system: Rattus norvegicus; experiment: The percent inhibition was calculated from the average differences in hind paw volume between the adjuvant injected controls and the adjuvant-injected medicated rats at 0.08 mmol/kg; 50-59; assay type: functional
[24] = system: Rattus norvegicus; experiment: The mean increase in paw volume was compared between drug treated groups and placebo to calculate the percent inhibition in rats at 0.02 mmol/kg by carrageenan Edema Assay; 0-19; assay type: functional

## CC(CN1CCOCC1)c1cccc(C(=O)c2ccccc2)c1.Cl (centres undefined)
[1]
  Inhibition: 72%
[2]
  Ulcerogenic index: 2
[3]
  Ulcerogenic index: 5
[4]
  Weight gain: 10%
[5]
  Weight gain: 46%
[6]
  Inhibition: 89%
[7]
  Inhibition: 60%
[8]
  Ulcerogenic index: 7
[9]
  Inhibition: 30%
[10]
  ED50: 5 µmol/kg
[11]
  Ulcerogenic index: 4
[12]
  Weight gain: 2%
[13]
  Ulcerogenic index: 1
[14]
  IC50: 10 µM
[15]
  Weight gain: 70%
[16]
  Inhibition: 49%
[17]
  Ulcerogenic index: 0
[18]
  ED50: 8.4 mg/kg
[19]
  Weight gain: 43%

## CC1CN(CC(C)c2cccc(C(=O)c3ccccc3)c2)CC(C)O1 (centres undefined)
[20]
  inhibition in vivo at 80 µmol/kg: 70%
[21]
  inhibition in vivo at 80 µmol/kg: 60%

## CC(CN1C(C)CCCC1C)c1cccc(C(=O)c2ccccc2)c1 (centres undefined)
[22]
  inhibition in vivo at 80 µmol/kg: 50%

## CC1CCCC(C)N1CCc1cccc(C(O)c2ccccc2)c1 (centres undefined)
[23]
  inhibition in vivo at 80 µmol/kg: 50%
[24]
  inhibition in vivo at 20 µmol/kg: 0%
